Test system: U2OS
Experiment: Multiplex assay against U2OS
Format: toxicity, cell-based
Settings: human
Outline: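 Per cents of healthy-nucleus cells form the tubulin, mitochondrial-mass and membrane-permeability phenotype values. Live cells were stained at seeding with Hoechst33342, BioTracker Green Microtubule Cytoskeleton Dye, MitoTracker Red and Annexin V Alexa Fluor 680. After compound addition they were imaged on a CQ1 microscope at 37°C and 5% CO2, and CellPathfinder machine-learning gating split them into Hoechst high-intensity objects or normal cells, normal cells into healthy, pyknosed or fragmented nuclei, and pyknosed cells into mitotic or apoptotic.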

[1] = 12 h, 1 µM, compound concentration 1 uM, replicate 1
[2] = 12 h, 1 µM, compound concentration 1 uM, replicate 2
[3] = 12 h, 10 µM, compound concentration 10 uM, replicate 1
[4] = 12 h, 10 µM, compound concentration 10 uM, replicate 2
[5] = 24 h, 1 µM, compound concentration 1 uM, replicate 1
[6] = 24 h, 1 µM, compound concentration 1 uM, replicate 2
[7] = 24 h, 10 µM, compound concentration 10 uM, replicate 1
[8] = 24 h, 10 µM, compound concentration 10 uM, replicate 2
[9] = 48 h, 1 µM, compound concentration 1 uM, replicate 1
[10] = 48 h, 1 µM, compound concentration 1 uM, replicate 2
[11] = 48 h, 10 µM, compound concentration 10 uM, replicate 1
[12] = 48 h, 10 µM, compound concentration 10 uM, replicate 2

COc1cccc2c1c(NS(=O)(=O)c1ccc(Cl)s1)nn2Cc1cccc(CNC(=O)C(C)(C)O)c1 was tested, and the “Population Apoptotic (%)” value [1] was 86%, the “Population Fragmented Nuclei (%)” value [1] was 23% and the “Population Healthy Nuclei (%)” value [1] was 67%. The “Population Hoechst High Intensity Objects (%)” value [1] was 3%, the “Population Membrane Permeable-Phenotype (%)” value [1] was 4% and the “Population Mitochondria Different-Phenotype (%)” value [1] was 1%. The “Population Mitotic Cells (%)” value [1] was 13%, the “Population Normal (%)” value [1] was 96% and the “Population Pyknosed Nuclei (%)” value [1] was 9%. For the same molecule, the “Population Tubulin-Different-Phenotype (%)” value [1] was 1%, the “Total Cell Count” value [1] was 261 and the “Population Apoptotic (%)” value [2] was 81%. For the same molecule, the “Population Fragmented Nuclei (%)” value [2] was 29%, the “Population Healthy Nuclei (%)” value [2] was 64% and the “Population Hoechst High Intensity Objects (%)” value [2] was 6%. For the same molecule, the “Population Membrane Permeable-Phenotype (%)” value [2] was 7%, the “Population Mitochondria Different-Phenotype (%)” value [2] was 3% and the “Population Mitotic Cells (%)” value [2] was 18%. The “Population Normal (%)” value [2] was 93%, the “Population Pyknosed Nuclei (%)” value [2] was 5% and the “Population Tubulin-Different-Phenotype (%)” value [2] was 6%. For the same molecule, the “Total Cell Count” value [2] was 201, the “Population Apoptotic (%)” value [3] was 76% and the “Population Fragmented Nuclei (%)” value [3] was 26%. For the same molecule, the “Population Healthy Nuclei (%)” value [3] was 65%, the “Population Hoechst High Intensity Objects (%)” value [3] was 1% and the “Population Membrane Permeable-Phenotype (%)” value [3] was 6%. For the same molecule, the “Population Mitochondria Different-Phenotype (%)” value [3] was 2%, the “Population Mitotic Cells (%)” value [3] was 23% and the “Population Normal (%)” value [3] was 98%. For the same molecule, the “Population Pyknosed Nuclei (%)” value [3] was 8%, the “Population Tubulin-Different-Phenotype (%)” value [3] was 4% and the “Total Cell Count” value [3] was 264. The “Population Apoptotic (%)” value [4] was 83%, the “Population Fragmented Nuclei (%)” value [4] was 25% and the “Population Healthy Nuclei (%)” value [4] was 70%. The “Population Hoechst High Intensity Objects (%)” value [4] was 5%, the “Population Membrane Permeable-Phenotype (%)” value [4] was 8% and the “Population Mitochondria Different-Phenotype (%)” value [4] was 3%. The “Population Mitotic Cells (%)” value [4] was 16%, the “Population Normal (%)” value [4] was 94% and the “Population Pyknosed Nuclei (%)” value [4] was 4%. For the same molecule, the “Population Tubulin-Different-Phenotype (%)” value [4] was 2%, the “Total Cell Count” value [4] was 140 and the “Population Apoptotic (%)” value [5] was 96%. The “Population Fragmented Nuclei (%)” value [5] was 20%, the “Population Healthy Nuclei (%)” value [5] was 70% and the “Population Hoechst High Intensity Objects (%)” value [5] was 1%. For the same molecule, the “Population Membrane Permeable-Phenotype (%)” value [5] was 5%, the “Population Mitochondria Different-Phenotype (%)” value [5] was 1% and the “Population Mitotic Cells (%)” value [5] was 3%. The “Population Normal (%)” value [5] was 98%, the “Population Pyknosed Nuclei (%)” value [5] was 8% and the “Population Tubulin-Different-Phenotype (%)” value [5] was 3%. The “Total Cell Count” value [5] was 307, the “Population Apoptotic (%)” value [6] was 90% and the “Population Fragmented Nuclei (%)” value [6] was 28%. The “Population Healthy Nuclei (%)” value [6] was 66%, the “Population Hoechst High Intensity Objects (%)” value [6] was 5% and the “Population Membrane Permeable-Phenotype (%)” value [6] was 8%. For the same molecule, the “Population Mitochondria Different-Phenotype (%)” value [6] was 3%, the “Population Mitotic Cells (%)” value [6] was 9% and the “Population Normal (%)” value [6] was 94%. For the same molecule, the “Population Pyknosed Nuclei (%)” value [6] was 4%, the “Population Tubulin-Different-Phenotype (%)” value [6] was 6% and the “Total Cell Count” value [6] was 242. For the same molecule, the “Population Apoptotic (%)” value [7] was 90%, the “Population Fragmented Nuclei (%)” value [7] was 25% and the “Population Healthy Nuclei (%)” value [7] was 64%. The “Population Hoechst High Intensity Objects (%)” value [7] was 1%, the “Population Membrane Permeable-Phenotype (%)” value [7] was 5% and the “Population Mitochondria Different-Phenotype (%)” value [7] was 3%. For the same molecule, the “Population Mitotic Cells (%)” value [7] was 10%, the “Population Normal (%)” value [7] was 98% and the “Population Pyknosed Nuclei (%)” value [7] was 10%. The “Population Tubulin-Different-Phenotype (%)” value [7] was 2%, the “Total Cell Count” value [7] was 304 and the “Population Apoptotic (%)” value [8] was 88%. For the same molecule, the “Population Healthy Nuclei (%)” value [8] was 68%, the “Population Hoechst High Intensity Objects (%)” value [8] was 5% and the “Population Membrane Permeable-Phenotype (%)” value [8] was 8%. For the same molecule, the “Population Mitochondria Different-Phenotype (%)” value [8] was 4%, the “Population Mitotic Cells (%)” value [8] was 11% and the “Population Normal (%)” value [8] was 94%. The “Population Pyknosed Nuclei (%)” value [8] was 5%, the “Total Cell Count” value [8] was 167 and the “Population Apoptotic (%)” value [9] was 95%. For the same molecule, the “Population Fragmented Nuclei (%)” value [9] was 14%, the “Population Healthy Nuclei (%)” value [9] was 76% and the “Population Hoechst High Intensity Objects (%)” value [9] was 1%. The “Population Membrane Permeable-Phenotype (%)” value [9] was 4%, the “Population Mitochondria Different-Phenotype (%)” value [9] was 1% and the “Population Mitotic Cells (%)” value [9] was 4%. The “Population Normal (%)” value [9] was 98%, the “Population Pyknosed Nuclei (%)” value [9] was 9% and the “Population Tubulin-Different-Phenotype (%)” value [9] was 2%. For the same molecule, the “Total Cell Count” value [9] was 463, the “Population Apoptotic (%)” value [10] was 74% and the “Population Fragmented Nuclei (%)” value [10] was 22%. The “Population Healthy Nuclei (%)” value [10] was 68%, the “Population Hoechst High Intensity Objects (%)” value [10] was 7% and the “Population Membrane Permeable-Phenotype (%)” value [10] was 5%. For the same molecule, the “Population Mitochondria Different-Phenotype (%)” value [10] was 4%, the “Population Mitotic Cells (%)” value [10] was 25% and the “Population Normal (%)” value [10] was 92%. The “Population Tubulin-Different-Phenotype (%)” value [10] was 5%, the “Total Cell Count” value [10] was 314 and the “Population Apoptotic (%)” value [11] was 93%. The “Population Fragmented Nuclei (%)” value [11] was 20%, the “Population Healthy Nuclei (%)” value [11] was 71% and the “Population Hoechst High Intensity Objects (%)” value [11] was 2%. For the same molecule, the “Population Membrane Permeable-Phenotype (%)” value [11] was 5%, the “Population Mitochondria Different-Phenotype (%)” value [11] was 2% and the “Population Mitotic Cells (%)” value [11] was 6%. The “Population Normal (%)” value [11] was 97%, the “Population Pyknosed Nuclei (%)” value [11] was 8% and the “Population Tubulin-Different-Phenotype (%)” value [11] was 3%. The “Total Cell Count” value [11] was 413, the “Population Apoptotic (%)” value [12] was 100% and the “Population Fragmented Nuclei (%)” value [12] was 22%. The “Population Hoechst High Intensity Objects (%)” value [12] was 3%, the “Population Mitochondria Different-Phenotype (%)” value [12] was 3% and the “Population Mitotic Cells (%)” value [12] was 0%. The “Population Normal (%)” value [12] was 96%, the “Population Pyknosed Nuclei (%)” value [12] was 5% and the “Total Cell Count” value [12] was 235.

Source: ChEMBL document CHEMBL5058577, “EUbOPEN Chemogenomics Library 2 (Multiplex)” (2022)
